Results as given in ChEMBL document CHEMBL1123719, “Leukotriene receptor antagonists. 1. Synthesis and structure-activity relationships of alkoxyacetophenone derivatives” (J Med Chem, 1987).
Blank lines part the entries; values can stand above or below the compound they belong to.

Columns and labels:
Cavia porcellus [1] = species: Cavia porcellus; assay: Percent inhibition LTD4-induced contraction of guinea pig ileum at 3 uM of concentration; assay type: functional
Method in brief: (§1)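 Percent reduction of LTD4-induced contraction of isolated ileum from male Hartley guinea pigs (200-400 g). The antagonist was tested at the single concentration stated, and contraction was measured isometrically as grams of force.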

[2] = tested on: cysteinyl leukotriene receptor (Cavia porcellus); assay: Inhibition of LTD4-induced contraction of guinea pig ileum.
Cavia porcellus [3] = species: Cavia porcellus; assay: Percent inhibition LTD4-induced contraction of guinea pig ileum at 30 uM of concentration; assay type: functional; method in brief: as §1
Cavia porcellus [4] = species: Cavia porcellus; assay: Negative logarithm of compound concentration that reduced an LTD4-induced contraction of guinea pig ileum by 50%; assay type: functional
Method in brief: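 Ileum from male Hartley guinea pigs (200-400 g), with isometric tension recorded. Two, three or four antagonist concentrations were tested on a single ileum against a submaximal LTD4 contraction. The concentration giving 50% inhibition was extrapolated by linear regression and expressed as -log IC50.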

Cavia porcellus [5] = species: Cavia porcellus; assay: Percent inhibition LTD4-induced contraction of guinea pig ileum at 1 uM of concentration; assay type: functional; method in brief: as §1
Cavia porcellus [6] = species: Cavia porcellus; assay: Percent inhibition LTD4-induced contraction of guinea pig ileum at 10 uM of concentration; assay type: functional; method in brief: as §1
Cavia porcellus [7] = assay: Bronchospastic activity to prevent increase in total pulmonary impedance (TPI) in guinea pig when administered intravenously; assay type: functional
Method in brief: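 Anesthetized male Hartley guinea pigs (200-400 g), body temperature kept normal on an isothermal pad. Total pulmonary impedance was recorded with pressure transducers. LTD4 was given iv as randomized doses to build dose-response curves. The antagonist was given intravenously.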

SMILES: CCCc1cc(C(C)=O)ccc1OCCCCCC(=O)O
Inhibition (Cavia porcellus [1]): 0%

pKB [2]: 6
SMILES: CCCc1c(OCCCCCC(=O)O)ccc(C(C)=O)c1O

SMILES: CCCc1c(OCC(=O)O)ccc(C(C)=O)c1O
Inhibition (Cavia porcellus [3]): 8%

pKB [2]: 7
SMILES: CCCc1c(OCCCCCCCc2nn[nH]n2)ccc(C(C)=O)c1O

SMILES: CCCc1c(OCCCCCC(=O)O)ccc(C(=O)OC)c1O
Inhibition (Cavia porcellus [1]): 21%

IC50 (Cavia porcellus [4]): 3.16 µM
SMILES: CCCc1c(OCCCCCCCCCCc2nn[nH]n2)ccc(C(C)=O)c1O

SMILES: CCCc1c(OCc2nn[nH]n2)ccc(C(C)=O)c1O
Inhibition (Cavia porcellus [3]): 28%

IC50 (Cavia porcellus [4]): 0.794 µM
SMILES: CCCc1c(OCCCCCCCCCC(=O)O)ccc(C(C)=O)c1O

IC50 (Cavia porcellus [4]): 0.794 µM
SMILES: CCCc1c(OCCCCCCCC(=O)O)ccc(C(C)=O)c1O

SMILES: C=CCc1c(OCCCCCC(=O)O)ccc(C(C)=O)c1O
Inhibition (Cavia porcellus [1]): 29%

IC50 (Cavia porcellus [4]): 6.31 µM
SMILES: CCCc1c(OCCCCCCN(C)C)ccc(C(C)=O)c1O

pKB [2]: 5.7
SMILES: CCCc1c(OCCCCCCC(=O)O)ccc(C(C)=O)c1O

SMILES: CCCc1c(OCCCCCCCCCCCCc2nn[nH]n2)ccc(C(C)=O)c1O
Inhibition (Cavia porcellus [1]): 47%

SMILES: CCCc1c(OCCC(=O)O)ccc(C(C)=O)c1O
Inhibition (Cavia porcellus [3]): 23%

IC50 (Cavia porcellus [4]): 0.316 µM
SMILES: CCCc1c(OCCCCCCCCc2nn[nH]n2)ccc(C(C)=O)c1O

SMILES: CC(=O)c1ccc(OCCCCCC(=O)O)cc1O
Inhibition (Cavia porcellus [1]): 11%

IC50 (Cavia porcellus [4]): 3.98 µM
SMILES: CCCc1c(OCCCCCCO)ccc(C(C)=O)c1O

SMILES: CCCc1c(OCCCc2nnn[nH]2)ccc(C(C)=O)c1O
Inhibition (Cavia porcellus [5]): 15%

SMILES: CCCc1c(OCCCC(=O)O)ccc(C(C)=O)c1O
Inhibition (Cavia porcellus [3]): 43%

pKB [2]: 5.8
SMILES: CCCc1c(OCCCCC(=O)O)ccc(C(C)=O)c1O

SMILES: CCCc1c(OCCCCCC#N)ccc(C(C)=O)c1O
Inhibition (Cavia porcellus [1]): 0%

SMILES: CCCc1c(OCCCCCC(=O)O)ccc(O)c1C(C)=O
Inhibition (Cavia porcellus [6]): 0%

IC50 (Cavia porcellus [4]): 3.16 µM
SMILES: CCCc1c(OCCCCCCN2CCOCC2)ccc(C(C)=O)c1O

IC50 (Cavia porcellus [4]): 0.251 µM
SMILES: CCCc1c(OCCCCCCCCCc2nn[nH]n2)ccc(C(C)=O)c1O

pKB [2]: 7.1
SMILES: CCCc1c(OCCCCCCc2nn[nH]n2)ccc(C(C)=O)c1O
Increase (Cavia porcellus [7]): 27.1%

pKB [2]: 6.6
SMILES: CCCc1c(OCCCCCc2nn[nH]n2)ccc(C(C)=O)c1O
Increase (Cavia porcellus [7]): 25.6%

pKB [2]: 5.8
SMILES: CCCc1c(OCCCCCCCCC(=O)O)ccc(C(C)=O)c1O

SMILES: CCCc1c(OCCCCc2nnn[nH]2)ccc(C(C)=O)c1O [TOMELUKAST]
Increase (Cavia porcellus [7]): 2.2%

pKB [2]: 6.1
SMILES: CCCc1c(OCCCCCC(=O)O)ccc(C(=O)CC)c1O

IC50 (Cavia porcellus [4]): 5.01 µM
SMILES: CCCc1c(OCCCCCCN2CCN(C)CC2)ccc(C(C)=O)c1O

SMILES: CCCc1c(OCCCCCCCCCCC(=O)O)ccc(C(C)=O)c1O
Inhibition (Cavia porcellus [1]): 79%
